Source: PubChem BioAssay (The Scripps Research Institute Molecular Screening Center)
In the library only some 1.9% were active in any assay of this set; here they are far more common.
DDE Tn7 FP inh – disrupts Tn7 cyclic peptide binding to fibrin D-Dimer-E complex. P02675. FP displacement of FITC-Tn7 peptide from fibrin DD(E); 0% = median of compound wells per plate. inhibition, % at 8.3 µM. 370,000 compounds, 0.13% hits. AID 720508;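 active = inhibition above the mean of compounds falling within the control limits plus 3 SD of them, cut at about 14% in these data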;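 also: 0% = plate median of compound wells and 100% = 10 µM Aha-Tn7 peptide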
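Measure: % inhibition scaled between sample-field median and high-control FP; Test system: human fibrin DD(E); Quantity: 2 µM final DD(E) protein; Doses: one dose, 8.3 µM nominal; Schedule: compound with protein 10 min, then 3 h after probe, room temperature; Detection: fluorescence polarization; Medium: Tris buffer with calcium and detergent, pH 7.8.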
DDE Tn6 FP inh – disrupts Tn6 cyclic peptide binding to fibrin D-Dimer-E complex; P02675; Fibrin DD(E) TRITC-Tn6 fluorescence polarization displacement; inhibition, % at 8.3 µM; 370,000 compounds, 0.21% hits; AID 720509;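 active = inhibition above a per-campaign cutoff: mean of compounds within control limits plus 3 SD, cut at about 15% in these data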;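 also: 0% = median of all compound wells on the plate and 100% = blocking peptide control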
MBD2 DNA inh – inhibitors of human MBD2 binding to methylated oligonucleotide; AID 686964; 370,000 compounds, 0.31% hits; TR-FRET; Q9UBB5; inhibition, % at 4.4 µM; in the data active = inhibition above about 13%
UHRF1 binding – blocks human UHRF1 binding to methylated DNA; UHRF1 binding to methylated oligo, TR-FRET; inhibition, % at 4.4 µM; AID 687016; 370,000 compounds, 0.75% hits; Q96T88; in the data active = inhibition above about 21%;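 also: UHRF1 SRA domain binding a hemimethylated CpG hairpin DNA probe; 0% = median of test compound wells and 100% = reference inhibitor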
TDP2 absorb – TDP2 (human) inhibition, absorbance primary screen. O95551. recombinant TDP2, T5PNP hydrolysis, p-nitrophenol absorbance 415 nm. inhibition, % at 12.8 µM. 370,000 compounds, 0.34% hits;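 active = inhibition above the mean of all tested compounds plus 3 SD, set per campaign, cut at about 25% in these data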;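 also: 0% = DMSO with enzyme and 100% = buffer with substrate but no TDP2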
Target sequence (O95551 whole entry, looked up): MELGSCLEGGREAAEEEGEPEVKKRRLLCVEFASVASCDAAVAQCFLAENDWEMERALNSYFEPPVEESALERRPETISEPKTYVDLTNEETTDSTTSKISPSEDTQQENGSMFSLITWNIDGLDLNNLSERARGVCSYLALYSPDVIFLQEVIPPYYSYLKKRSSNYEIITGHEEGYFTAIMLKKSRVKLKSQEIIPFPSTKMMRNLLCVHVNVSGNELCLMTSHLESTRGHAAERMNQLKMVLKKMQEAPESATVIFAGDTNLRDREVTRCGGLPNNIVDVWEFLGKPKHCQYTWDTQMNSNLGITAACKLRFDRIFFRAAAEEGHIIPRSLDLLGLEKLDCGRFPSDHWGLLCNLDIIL
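Test system: human TDP2 enzyme; Input: 120 nM TDP2 per well; Buffer or medium: Mg2+-containing Tris-HCl buffer, pH 7.5; Reagent: 5 mM T5PNP; Dosing: 12.8 µM single point, 1% DMSO; Incubation: reaction 2 h, 37 °C; Detection: p-Nitrophenol epi absorbance; Read-out: % inhibition relative to enzyme-containing and enzyme-free wells; Replicates: single well per compound.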
LEDGF integ inh – blocks HIV-1 LEDGF/p75-dependent DNA integration. TR-FRET IN-LEDGF/p75 DNA integration, Eu/Cy5. inhibition, % at 3.7 µM. 370,000 compounds, 0.64% hits;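 active = inhibition above the screen-wide mean plus 3 SD, cut at about 13% in these data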;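 also: signal is the Cy5 over europium emission ratio at 671 and 618 nm; 0% = plate median of compound wells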
Active calls of the source: *.

`COC(=O)[C@]12CCCCC=C1N(Cc1cccc3ccccc13)C(=O)[C@H](CC(=O)N1CCC(c3ccccc3)CC1)C2` gave DDE Tn7 FP inh -4.9, DDE Tn6 FP inh -2.5, MBD2 DNA inh -2.9, UHRF1 binding -1.0, TDP2 absorb 1.0 and LEDGF integ inh 1.9.
Screening COc1ccc(N=C2NC(=O)/C(=C\c3ccco3)S2)cc1 returned DDE Tn7 FP inh -5.7, DDE Tn6 FP inh 3.9, MBD2 DNA inh -2.1, UHRF1 binding 8.2, TDP2 absorb 5.8 and LEDGF integ inh 4.7.
`Cn1cccc1C(C(=O)NC1CCCCC1)N(C(=O)Cc1cccs1)C1CC1` (centres undefined) gave DDE Tn7 FP inh 0.4, DDE Tn6 FP inh 1.6, MBD2 DNA inh 1.1, UHRF1 binding 37.1*, TDP2 absorb -3.8 and LEDGF integ inh -1.1.
`CCCCn1c(N)c(N(CCOC)C(=O)c2ccc(C)o2)c(=O)[nH]c1=O` gave DDE Tn7 FP inh 7.5, DDE Tn6 FP inh 0.3, MBD2 DNA inh 2.9, UHRF1 binding 22.2*, TDP2 absorb 9.1 and LEDGF integ inh -0.1.
For COc1cc(N=C2C(=O)N3CCCc4cccc2c43)cc(OC)c1 the results were DDE Tn7 FP inh -4.8, DDE Tn6 FP inh 2.4, MBD2 DNA inh -11.6, UHRF1 binding -14.0, TDP2 absorb 7.0 and LEDGF integ inh -2.0.
For CCN(CC)C(=O)[C@H]1C[C@H](CC(=O)NCCc2ccccn2)C(=O)N2CCc3c([nH]c4cc(CCC(=O)N(C)C)ccc34)[C@]12C the results were DDE Tn7 FP inh -7.2, DDE Tn6 FP inh -5.2, MBD2 DNA inh 7.0, UHRF1 binding 20.9*, TDP2 absorb -5.3 and LEDGF integ inh 7.6.
`COCCCNC(=O)c1ccc(Cn2c(=O)c3ccccc3n(Cc3ccc(C(C)C)cc3)c2=O)cc1` gave DDE Tn7 FP inh -5.1, DDE Tn6 FP inh 4.8, MBD2 DNA inh 0.3, UHRF1 binding 1.0, TDP2 absorb -2.4 and LEDGF integ inh 0.7.
Screening COC(=O)[C@]12C[C@H](CC(=O)N3CCCC3)C(=O)N(Cc3ccc4c(c3)OCO4)C1=C[C@H](C(C)(C)C)O[C@@H]2C returned DDE Tn7 FP inh 9.0, DDE Tn6 FP inh -0.5, MBD2 DNA inh 1.5, UHRF1 binding 2.3, TDP2 absorb 6.4 and LEDGF integ inh -0.6.
For Oc1cccc(C=Nc2cccc3ccccc23)c1O the results were DDE Tn7 FP inh -2.3, DDE Tn6 FP inh -8.7, MBD2 DNA inh 1.2, UHRF1 binding -2.4, TDP2 absorb 13.0 and LEDGF integ inh 9.2.
O=C(Nc1ccccc1)c1ccc[n+](Cc2ccc([N+](=O)[O-])cc2)c1 was read as DDE Tn7 FP inh -1.6, DDE Tn6 FP inh 8.6, MBD2 DNA inh -0.8, UHRF1 binding 69.4*, TDP2 absorb 1.1 and LEDGF integ inh 3.6.
Screening O=C(CSc1ccccn1)Nc1ccc(N2CCOCC2)cc1 returned DDE Tn7 FP inh -3.8, DDE Tn6 FP inh -6.4, MBD2 DNA inh -7.3, UHRF1 binding 92.5*, TDP2 absorb -1.6 and LEDGF integ inh 3.3.
O=C(OCC(=O)N1CCc2ccccc21)c1ccc([N+](=O)[O-])o1 was read as DDE Tn7 FP inh -5.3, DDE Tn6 FP inh -7.2, MBD2 DNA inh 2.6, UHRF1 binding 4.7, TDP2 absorb -14.8 and LEDGF integ inh 15.6*.
Screening O=c1ccc2cc3c([nH]c4ccc(Br)cc43)oc-2c1O returned DDE Tn7 FP inh -15.4, DDE Tn6 FP inh -17.6, MBD2 DNA inh 0.6, UHRF1 binding 18.7, TDP2 absorb 3.1 and LEDGF integ inh 65.6*.
For COc1ccc(C=CC(=O)c2c(N)n(C)c(=O)n(C)c2=O)cc1 the results were DDE Tn7 FP inh 0.2, DDE Tn6 FP inh 3.2, MBD2 DNA inh -4.2, UHRF1 binding -2.6, TDP2 absorb 3.9 and LEDGF integ inh 1.0.
`Cc1cc(-c2ccccc2)c2c(=O)[nH][nH]c2n1` gave DDE Tn7 FP inh -0.9, DDE Tn6 FP inh -2.6, MBD2 DNA inh -1.8, UHRF1 binding 48.8*, TDP2 absorb -3.5 and LEDGF integ inh -1.9.
`CCCCN(C(=O)c1ccc(NC2CC2)c([N+](=O)[O-])c1)c1c(N)n(CCCC)c(=O)[nH]c1=O` gave DDE Tn7 FP inh -1.8, DDE Tn6 FP inh -1.2, MBD2 DNA inh -3.1, UHRF1 binding -6.9, TDP2 absorb -8.9 and LEDGF integ inh 1.8.
`Cc1nc(C(F)(F)F)ccc1C(=O)NCC(O)c1ccccc1` (centres undefined) gave DDE Tn7 FP inh 2.5, DDE Tn6 FP inh 3.2, MBD2 DNA inh 4.4, UHRF1 binding 45.9*, TDP2 absorb -14.7 and LEDGF integ inh -5.3.
Screening CC(C(=O)NC(=O)NCc1ccccc1)N1C(=O)c2ccccc2C1=O (centres undefined) returned DDE Tn7 FP inh -0.3, DDE Tn6 FP inh -9.4, MBD2 DNA inh -2.3, UHRF1 binding 1.6, TDP2 absorb 1.9 and LEDGF integ inh -0.2.
For Cc1ccc(-n2nc(-c3ccco3)cc2C(=O)O)cc1 the results were DDE Tn7 FP inh 4.3, DDE Tn6 FP inh 11.4, MBD2 DNA inh 10.1, UHRF1 binding 31.2*, TDP2 absorb 0.9 and LEDGF integ inh 8.9.
Screening CN1CCN(S(=O)(=O)c2cc(C(F)(F)F)ccc2Cl)CC1 returned DDE Tn7 FP inh -3.9, DDE Tn6 FP inh -3.5, MBD2 DNA inh 1.1, UHRF1 binding 31.2*, TDP2 absorb 6.5 and LEDGF integ inh -2.5.
Screening C[C@@H]1C=CCCO[C@]12C(=O)N(Cc1ccc(F)cc1)c1cccc(Br)c12 returned DDE Tn7 FP inh -2.1, DDE Tn6 FP inh -3.4, MBD2 DNA inh 3.2, UHRF1 binding -3.0, TDP2 absorb 0.0 and LEDGF integ inh 0.2.
`COC(=O)[C@@]1(Sc2ccc(C)cc2)CC(=O)N[C@@H]1c1ccc(C(F)(F)F)cc1` gave DDE Tn7 FP inh -6.1, DDE Tn6 FP inh 3.3, MBD2 DNA inh 8.1, UHRF1 binding 22.6*, TDP2 absorb -4.3 and LEDGF integ inh -1.5.
`C/C(C/C(C)=C1/SC(=S)NC1=O)=C1\SC(=S)NC1=O` gave DDE Tn7 FP inh 0.6, DDE Tn6 FP inh -3.8, MBD2 DNA inh 18.5*, UHRF1 binding 44.8*, TDP2 absorb 14.6 and LEDGF integ inh 20.5*.
For CCCCN(C(=O)c1ccc(Cl)c([N+](=O)[O-])c1)c1c(N)n(CCC)c(=O)[nH]c1=O the results were DDE Tn7 FP inh 2.6, DDE Tn6 FP inh -7.8, MBD2 DNA inh 0.1, UHRF1 binding 28.9*, TDP2 absorb -5.2 and LEDGF integ inh -1.2.
`C[C@H](O)[C@@H]1CN2CCc3c([nH]c4cccc(-c5ccc6c(c5)OCO6)c34)[C@@H]2C[C@@H]1N(C)C(=O)c1ccco1` gave DDE Tn7 FP inh -0.8, DDE Tn6 FP inh -10.4, MBD2 DNA inh -3.0, UHRF1 binding -2.7, TDP2 absorb -0.3 and LEDGF integ inh 4.2.
CCCc1nnc(NC(=O)CCC(=O)N2CCCCCC2)s1 was read as DDE Tn7 FP inh -6.3, DDE Tn6 FP inh -5.0, MBD2 DNA inh -2.8, UHRF1 binding 0.8, TDP2 absorb 1.8 and LEDGF integ inh -0.2.
